ChEMBL document CHEMBL1136915 (Bioorg Med Chem Lett, 2009)

Key:
[1] = target: T1, Prostaglandin G/H synthase 1 (Ovis aries, UniProt P05979); test: Inhibition of ovine COX1 by enzyme immunoassay
T1 sequence (P05979 whole entry): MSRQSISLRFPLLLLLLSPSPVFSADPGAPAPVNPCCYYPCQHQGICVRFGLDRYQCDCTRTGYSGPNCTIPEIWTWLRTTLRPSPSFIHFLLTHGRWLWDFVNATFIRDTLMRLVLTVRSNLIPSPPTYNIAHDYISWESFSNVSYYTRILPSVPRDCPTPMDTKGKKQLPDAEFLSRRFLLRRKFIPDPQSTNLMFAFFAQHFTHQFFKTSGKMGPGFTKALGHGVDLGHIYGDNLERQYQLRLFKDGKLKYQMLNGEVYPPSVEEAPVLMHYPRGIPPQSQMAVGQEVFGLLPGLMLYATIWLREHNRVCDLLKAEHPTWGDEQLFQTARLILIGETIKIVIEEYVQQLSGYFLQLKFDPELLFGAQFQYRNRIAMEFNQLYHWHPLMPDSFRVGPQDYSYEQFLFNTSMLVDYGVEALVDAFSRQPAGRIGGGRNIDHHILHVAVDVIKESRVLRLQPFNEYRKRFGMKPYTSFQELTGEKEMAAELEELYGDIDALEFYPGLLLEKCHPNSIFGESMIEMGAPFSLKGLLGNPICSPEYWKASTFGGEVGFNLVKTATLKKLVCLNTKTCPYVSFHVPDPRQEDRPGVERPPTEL
Summary of the method: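 COX inhibition was measured in vitro with an enzyme immunoassay kit. COX-2 selectivity index = COX-1 IC50/COX-2 IC50.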

[2] = target: T2, Prostaglandin G/H synthase 2 (Homo sapiens, UniProt P35354); test: Inhibition of human COX2 by enzyme immunoassay
T2 sequence (P35354 whole entry): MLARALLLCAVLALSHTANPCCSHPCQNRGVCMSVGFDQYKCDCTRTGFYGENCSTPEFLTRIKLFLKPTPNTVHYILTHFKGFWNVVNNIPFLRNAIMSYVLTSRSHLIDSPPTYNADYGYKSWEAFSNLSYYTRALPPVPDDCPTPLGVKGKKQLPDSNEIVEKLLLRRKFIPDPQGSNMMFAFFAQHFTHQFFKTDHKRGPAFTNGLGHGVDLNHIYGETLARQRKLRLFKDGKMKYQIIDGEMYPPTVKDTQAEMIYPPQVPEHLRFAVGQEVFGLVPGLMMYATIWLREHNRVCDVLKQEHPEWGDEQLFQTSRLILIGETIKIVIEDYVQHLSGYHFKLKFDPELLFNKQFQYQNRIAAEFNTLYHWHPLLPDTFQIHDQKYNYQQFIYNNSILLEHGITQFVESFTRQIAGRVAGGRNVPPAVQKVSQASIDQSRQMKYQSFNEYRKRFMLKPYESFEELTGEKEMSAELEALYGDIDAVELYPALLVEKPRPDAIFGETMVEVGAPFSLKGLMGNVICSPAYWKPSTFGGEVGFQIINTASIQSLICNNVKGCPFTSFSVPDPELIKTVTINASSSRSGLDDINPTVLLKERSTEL
Summary of the method: (§1)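 COX inhibition was measured in vitro with an enzyme immunoassay kit. IC50 is the mean of two determinations, with deviation from the mean <10%. COX-2 selectivity index = COX-1 IC50/COX-2 IC50.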

[3] = Selectivity ratio of IC50 for ovine COX1 to IC50 for human COX2; summary of the method: as §1
Rattus norvegicus [4] = test: Antiinflammatory activity against carrageenan-induced rat inflammation model assessed as inhibition of paw edema at 327 umol/kg, po after 3 hrs; format: functional
Summary of the method: (§2)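 Test compound was given orally to rats at the stated dose (µmol/kg), followed by carrageenan-induced paw edema.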

[5] = Nitric oxide release in phosphate buffer at pH 7.4 incubated at 37 degC after 1.5 hrs; parameters: concentration or dose not given beside the values; conditions: pH 7.4, 1.5 h
Serum = test: Nitric oxide release in rat serum containing phosphate buffer at pH 7.4 incubated at 37 degC after 1.5 hrs; conditions: pH 7.4, 1.5 h
Rattus norvegicus [6] = test: Antiinflammatory activity against carrageenan-induced rat inflammation model assessed as inhibition of paw edema at 11.7 umol/kg, po after 3 hrs; format: functional; summary of the method: as §2
[7] = Nitric oxide release in phosphate buffer containing 5 mM L-cysteine at pH 7.4 incubated at 37 degC after 1.5 hrs; conditions: pH 7.4, 1.5 h
Rattus norvegicus [8] = test: Antiinflammatory activity against carrageenan-induced rat inflammation model assessed as inhibition of paw edema at 357 umol/kg, po after 3 hrs; format: functional; summary of the method: as §2
Rattus norvegicus [9] = test: Antiinflammatory activity against carrageenan-induced rat inflammation model assessed as inhibition of paw edema at 714 umol/kg, po after 3 hrs; format: functional; summary of the method: as §2

SMILES | IC50 [1] [µM] | IC50 [2] [µM] | Ratio IC50 [3] | Activity [5] [%] | Activity (Serum) [%] | Activity [7] [%] | inhibition in vivo at 327 µmol/kg (Rattus norvegicus [4]) [%] | inhibition in vivo at 11.7 µmol/kg (Rattus norvegicus [6]) [%] | inhibition in vivo at 357 µmol/kg (Rattus norvegicus [8]) [%] | inhibition in vivo at 714 µmol/kg (Rattus norvegicus [9]) [%]
COc1ccc2c(c1)c(CC(=O)OC(CO[N+](=O)[O-])CO[N+](=O)[O-])c(C)n2C(=O)c1ccc(Cl)cc1 | > 100 | 0.6 | > 166 | 3.8 |  | 7.4 |  | 42.2 |  | 
CC(C)Cc1ccc(C(C)C(=O)O)cc1 (stereo not drawn) [IBUPROFEN] |  |  |  |  |  |  | 50 |  |  | 
O=[N+]([O-])OCC(CO[N+](=O)[O-])O[N+](=O)[O-] [NITROGLYCERIN] |  |  |  | 2.8 |  | 10.1 |  |  |  | 
CC(=O)Oc1ccccc1C(=O)O [ASPIRIN] |  |  |  |  |  |  |  |  |  | 50
COc1ccc2c(c1)c(CC(=O)O)c(C)n2C(=O)c1ccc(Cl)cc1 [INDOMETHACIN] |  |  |  |  |  |  |  | 50 |  | 

More lines, main results first:

IC50 [1] [µM] | IC50 [2] [µM] | Ratio IC50 [3] | Activity [5] [%] | Activity (Serum) [%] | Activity [7] [%] | SMILES | inhibition in vivo at 327 µmol/kg (Rattus norvegicus [4]) [%] | inhibition in vivo at 11.7 µmol/kg (Rattus norvegicus [6]) [%] | inhibition in vivo at 357 µmol/kg (Rattus norvegicus [8]) [%] | inhibition in vivo at 714 µmol/kg (Rattus norvegicus [9]) [%]
> 100 | 6.4 | > 15 | 4.4 | 79.5 |  | CC(=O)OCO/N=[N+](\[O-])N1CCC[C@H]1COC(=O)C(C)c1ccc(CC(C)C)cc1 (stereo partly drawn) | 57.1 |  |  | 
> 100 | 2.2 | > 45 | 7.4 | 50.6 |  | CC(=O)OCO/N=[N+](\[O-])N1CCC[C@H]1COC(=O)c1ccccc1OC(C)=O |  |  | 23.7 | 
 |  |  | 84.5 | 84.8 |  | [Na+].[O-]/N=[N+](\[O-])N1CCC[C@H]1CO |  |  |  | 
> 100 | 1.7 | > 58 | 3.4 |  | 6.8 | CC(C)Cc1ccc(C(C)C(=O)OC(CO[N+](=O)[O-])CO[N+](=O)[O-])cc1 (stereo not drawn) | 59.1 |  |  | 
> 100 | 7.7 | > 13 | 3.6 |  | 7.8 | CC(=O)Oc1ccccc1C(=O)OC(CO[N+](=O)[O-])CO[N+](=O)[O-] |  |  | 30.5 | 
> 100 | 9.3 | > 10 | 7.9 | 80.7 |  | COc1ccc2c(c1)c(CC(=O)OC[C@@H]1CCCN1/[N+]([O-])=N/OCOC(C)=O)c(C)n2C(=O)c1ccc(Cl)cc1 |  | 53.6 |  | 
